# In the library only some 2.5% were active in any assay of this set; here they are far more common.
# MsrA inhibitor: inhibits bovine methionine sulfoxide reductase A. purified bovine MsrA, absorbance read-out. inhibition, % at 15.5 µM. 0.75% of 360,000 active. AID 651718; in the data active = inhibition above about 4.5%
# MsrA act: bovine methionine sulfoxide reductase A activation; purified bovine MsrA, absorbance read-out; activation, % at 10.6 µM; 0.3% of 360,000 active; AID 602163; in the data active = activation above about 7.5%
# NR2E3 ag-1: activates human NR2E3 receptor. CHO-S Gal4-NCOR/VP16-NR2E3 two-hybrid, luciferase. inhibition of corepressor binding, % at 3.98 µM. 0.35% of 360,000 active;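 active = inhibition above the mean of all tested compounds plus 3 SD, cut at about 70% in these data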;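 also: higher means lower luciferase signal from less NR2E3 corepressor binding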
# Target sequence (Q9Y5X4 whole entry, looked up, the tested form may be a part): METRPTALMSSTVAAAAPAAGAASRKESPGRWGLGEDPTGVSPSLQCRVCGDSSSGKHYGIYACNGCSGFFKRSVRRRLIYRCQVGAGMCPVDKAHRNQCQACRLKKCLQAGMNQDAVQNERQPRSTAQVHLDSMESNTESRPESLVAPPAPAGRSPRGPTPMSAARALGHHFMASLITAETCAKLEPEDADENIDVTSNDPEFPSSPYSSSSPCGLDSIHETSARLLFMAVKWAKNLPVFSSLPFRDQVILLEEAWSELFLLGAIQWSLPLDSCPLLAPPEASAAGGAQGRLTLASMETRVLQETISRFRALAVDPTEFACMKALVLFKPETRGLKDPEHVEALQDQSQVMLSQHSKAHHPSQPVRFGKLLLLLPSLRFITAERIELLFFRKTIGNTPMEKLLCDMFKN
# NR2E3 ag-2: NR2E3 (human) agonism. GST-NR2E3/biotin-RetCOR TR-FRET, 1536-well. inhibition of corepressor binding, % at 4.78 µM. 0.12% of 320,000 active;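 active = percent inhibition above the cutoff of mean plus 3 SD of all tested compounds, set per screening campaign, cut at about 20% in these data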
#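 Material – GST-tagged NR2E3 plus biotinylated RetCOR corepressor · Quantity – NR2E3 fusion 1.35 nM · Times – 5 h incubation at 4 °C · Medium – pH 7.5 Tris-based buffer · Technique – TR-FRET, Eu(K)-anti-GST donor, streptavidin-D2 acceptor, ex 340, em 617/671 nm · Benchmarks – high control biotin, low control 0.6% DMSO · Format – 1536-well plates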
# GalR3 antagonist: blocks the human galanin receptor 3; HEK293 GalR3-CNG cAMP membrane potential fluorescence; galR3 body fused to GalR1 C-terminus; inhibition, % at 3 µM; 0.44% of 360,000 active; O60755; AID 651719;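 active = inhibition above the screen-wide average plus 3 SD, cut at about 13% in these data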;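 also: forskolin and galanin both at EC90 stimulate the cells; cAMP rise reported by CNG channel membrane potential dye signal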
# NadD inh: NadD (S. aureus) enzyme inhibition. purified NadD enzyme, colorimetric absorbance read-out. inhibition, % at 20 µM. 0.78% of 360,000 active; in the data active = inhibition above about 26%
# NadD inh conf: confirmation of Staphylococcus aureus NadD inhibitors; shares compounds with NadD inh; purified S. aureus NadD, colorimetric enzyme assay; inhibition, % at 20 µM; 13% of 2,000 active; AID 624309; in the data active = inhibition mostly above about 42%, no sharp cut-off; inactive = mostly below about 42%
# Hits are given with their value; . = inactive; / = not tested or not shown.
SMILES,MsrA inhibitor,MsrA act,NR2E3 ag-1,NR2E3 ag-2,GalR3 antagonist,NadD inh,NadD inh conf
COc1cc2c(cc1OC)C(C)N(S(=O)(=O)c1ccc(C)cc1)CC2 (stereo not given),.,.,.,.,.,.,/
C/C(=N\NC(=O)c1ccc(OC2OCCOC2Oc2ccc(C(=O)N/N=C(\C)c3ccncc3)cc2)cc1)c1ccncc1 (stereo not given),.,.,.,.,.,32,.
Cc1cc(O)c(/C=N/OCc2ccc(Cl)cc2Cl)c(=O)o1,.,.,.,.,.,.,/
CCN(CC(=O)Nc1c(F)cccc1F)C(=O)c1cccc(S(=O)(=O)N2CCc3ccccc3C2)c1,.,.,.,.,.,.,/
Cc1ccc(-n2ccnc(SCC(=O)NC3CCCC3)c2=O)cc1F,.,.,.,.,.,.,/
Cc1cccc2sc(NNC(=O)c3ccc(S(=O)(=O)N4CCc5ccccc5C4)cc3)nc12,.,.,.,.,/,37.8,50.9
O=C(NCC(=O)N1CCN(c2ncccn2)CC1)c1cccs1,/,.,.,.,/,.,/
COc1ccccc1-c1cc2nc(-c3ccccc3)cc(N3CCN(C(=O)c4ccco4)CC3)n2n1,.,.,.,/,.,41,.
O=C(c1ccco1)N1CCN(S(=O)(=O)c2cc(Cl)ccc2Cl)CC1,.,.,.,.,.,.,/
COc1cc(Cl)c(C)cc1NC(=O)CSc1sc2c(O)cc(=O)[nH]c2c1C#N,.,.,.,.,.,41.7,.
CC1=C(C(=O)OCc2ccccc2)C(c2ccc(C)o2)C2=C(CCCC2=O)N1 (stereo not given),.,.,.,.,.,.,/
C=CCN=C1NC(c2ccc(Cl)cc2)C(C(=O)OC)=C(C)N1Cc1cccc(C(F)(F)F)c1 (stereo not given),.,/,/,/,.,/,/
O=C(NNS(=O)(=O)c1ccccc1)c1ccc(O)cc1,.,.,.,.,.,.,/
CCCNc1c(F)c(F)c2c(C)c3ccccc3nc2c1F,.,.,.,.,.,39.5,.
CCCc1ccc(-c2cc(C(=O)N/N=C/c3ccc([N+](=O)[O-])o3)c3ccccc3n2)cc1,.,.,.,.,.,33.9,.
COc1ccc(CNCc2cc(OC)ccc2OC)cc1,.,.,.,.,.,.,/
CCOC(=O)Nc1sc2nc(C)cc(C)c2c1-n1cccc1,.,.,.,.,.,.,/
Cc1sc(NC(=O)c2sc3nc4c(C)cccc4cc3c2N)c(C#N)c1C,.,.,.,.,.,61.7,.
CCOC(=O)c1ccc2c(c1)C1C=CCC1C(C(=O)O)N2 (stereo not given),/,/,/,.,/,/,/
O=C(Oc1c(Cl)cc(Cl)c2cccnc12)c1cccc([N+](=O)[O-])c1,/,.,.,.,/,.,/
CCOC(=O)c1c(-c2ccccc2)csc1NC(=O)/C(C#N)=C/c1ccc(O)c(OC)c1,.,.,.,.,.,44.5,.
O=C(O)c1cc(-c2ccc(Cl)s2)nc2ccccc12,.,.,.,.,.,.,/
O=c1cc(CN2CCN(c3cccc(Cl)c3)CC2)c2cc(O)c(-c3ccccc3)cc2o1,.,.,.,.,.,39,.
Nc1ccc2nc(CCCCCCc3nc4ccc(N)cc4[nH]3)[nH]c2c1,.,.,.,.,.,50.0,.
Cc1cc(C)n(CCN(C)c2nc3nonc3nc2NC2CC2)n1,.,.,.,.,.,.,/
SMILES,MsrA inhibitor,MsrA act,NR2E3 ag-1,NR2E3 ag-2,GalR3 antagonist,NadD inh,NadD inh conf
CCOc1ccc(C(=O)O/N=C(\N)c2ccc([N+](=O)[O-])cc2)cc1OCC,.,.,.,.,.,.,/
O=C(Nc1ccc(N2CCOCC2)c(F)c1)c1ccncc1,.,.,.,.,.,.,/
CC(C)C[C@H]1CNC(=O)C(=O)N1C[C@@H]1CCCN1C[C@H](Cc1ccc(O)cc1)N1C[C@H](Cc2ccccc2)N(CC2CCCCCC2)C(=O)C1=O,.,.,.,/,.,33.8,.
Cc1ccccc1-c1cc(C(=O)NCc2cccs2)nn1CC1CC(c2cccc([N+](=O)[O-])c2)=NO1 (stereo not given),.,.,.,.,.,.,/
COc1ccccc1-c1cc2nc(-c3ccccc3)cc(N3CCN(C(=O)c4ccoc4)CC3)n2n1,.,.,.,/,.,47,.
COc1ccc(Cn2c(SCc3cc(C)ccc3C)nc3cc(OC)c(OC)cc3c2=N)cc1,.,.,.,.,.,39,.
O=C(N/N=C/c1ccc([N+](=O)[O-])o1)c1cc(-c2cccc(Br)c2)nc2ccccc12,.,.,.,.,.,71.6,.
CCOC(=O)C1=C(C)N(C)C(C)=C(C(=O)OCC)C1c1ccncc1,.,.,.,.,.,.,/
COc1ccccc1C(=O)Nc1ccc(-c2nnn(CC(=O)N3CCOCC3)n2)cc1,.,.,.,.,.,.,/
Cc1ccc(NS(=O)(=O)c2ccc(NC(=O)c3cccs3)cc2)c(C)c1,.,.,.,.,.,.,/
N#CC1=C(S)N=C(N)C(c2nc(-c3ccccc3)cs2)C12CCCCC2 (stereo not given),.,.,.,.,.,52.0,75.2
COc1cc(/C=C(/C(=O)O)c2ccc(-c3ccccc3)cc2)cc(OC)c1OC,.,.,.,.,.,.,/
COc1ccc(/C=N/Nc2nc(-c3cccc(S(=O)(=O)N4CCCC4)c3)cs2)c(OC)c1,.,.,.,.,.,36.6,.
O=C(Nc1ccc(S(=O)(=O)Nc2nccs2)cc1)c1cc(-c2ccccc2)nc2ccccc12,.,.,.,.,.,45.6,50.0
C=C1c2cccc(OC)c2O[C@H](C(=O)OCC)[C@@H]1CC(CC)CCCC (stereo not given in full),.,.,.,/,.,.,/
CCN(CC)S(=O)(=O)c1ccc(OC)c(-n2cnnn2)c1,.,.,.,.,.,.,/
COc1ccc(Cn2c(SCc3ccc(C)cc3)nc3cc(OC)c(OC)cc3c2=N)cc1Cl,.,.,.,.,.,51,.
Cc1cccn2c(=O)c3cc(S(=O)(=O)c4ccccc4)c(=N)n(Cc4ccc(F)cc4)c3nc12,.,.,.,.,.,32.5,.
C=CCN(C(=O)c1csnn1)C(C(=O)NCc1ccc(F)cc1)c1ccc(F)cc1 (stereo not given),.,.,.,.,.,.,/
